Results reported in PMC3832383 (Drug Design, Development and Therapy, 2013).
≈ marks a conversion by molar mass, not a printed value. Like-named read-outs stand apart in the source and are kept apart here.

Legend:
[1] = tested on: P. falciparum strain NF54; assay: [3H]hypoxanthine incorporation assay, unsynchronized parasites; type: cell-based; settings: Plasmodium falciparum, NF54, 72 h
In short: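 Two ways of diluting the 10 mg/mL stock were compared. In one, the stock went straight into hypoxanthine-free medium. In the other, it was diluted 1/50 in co-solvent, then 1/100 and 1/2 in hypoxanthine-free medium.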

[2] = tested on: P. falciparum strain NF54; settings: unsynchronized NF54; cited from earlier work
[3] = tested on: Plasmodium falciparum strain NF54 (rings, trophozoites, schizonts); assay: In vitro assessment of stage-specific activity, synchronous cultures; type: cell-based; settings: control drug; data not shown
In short: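 P. falciparum NF54 synchronized by two 5% D-sorbitol treatments, with intervals set to give rings (>80%, ≤6 h old), trophozoites (≥80%, ≤20 h) or early schizonts (≤36 h). Stages were exposed 6 or 24 h to two-fold dilutions (final 250–7.81 ng/mL) in hypoxanthine-free medium, co-solvent <0.5%, then washed and assessed by [3H]hypoxanthine incorporation. Values are mean ± SD of 3–4 independent experiments.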

SMILES | IC50 [1] | IC50 [2] | effect against ring and trophozoite stages [3]
CCN(CC)Cc1cc(Nc2ccnc3cc(Cl)ccc23)ccc1O [amodiaquine] | 1.5 ng/mL (≈ 0.00422 µM) | – | –
C[C@@H]1CC[C@H]2[C@@H](C)C(=O)O[C@@H]3O[C@@]4(C)CC[C@@H]1[C@]32OO4 [artemisinin] | 3 ng/mL (≈ 0.0106 µM) | – | –
O=C1C(O)=C([C@H]2CC[C@H](c3ccc(Cl)cc3)CC2)C(=O)c2ccccc21 [atovaquone] | – | 0.38 ng/mL (≈ 0.00104 µM) | –
OC(c1cc(C(F)(F)F)nc2c(C(F)(F)F)cccc12)C1CCCCN1 (stereo not drawn) [mefloquine] | 4.1 ng/mL (≈ 0.0108 µM) | – | –
Clc1ccc2c(N3CCN(CCCN4CCN(c5ccnc6cc(Cl)ccc56)CC4)CC3)ccnc2c1 [piperaquine] | 7.8 ng/mL (≈ 0.0146 µM) | – | –
[H]/N=C(\N/C(=N/[H])Nc1ccc(Cl)cc1)NC(C)C [proguanil] | – | 440 ng/mL (≈ 1.73 µM) | –
CCc1nc(N)nc(N)c1-c1ccc(Cl)cc1 [pyrimethamine] | 3 ng/mL (≈ 0.0121 µM) | – | ineffective
COc1ccc2nc3cc(Cl)ccc3c(Nc3cc(CN4CCCC4)c(O)c(CN4CCCC4)c3)c2n1 [pyronaridine] | 2.6 ng/mL (≈ 0.00502 µM) | – | –
